Assay results published in ChEMBL document CHEMBL1142328, “Imidazolidines as new anti-Trypanosoma cruzi agents: biological evaluation and structure-activity relationships” (Bioorg Med Chem, 2008).
Calls of active or inactive are those of the source. The calls are words filed in the database; no cut-off is given here.

What follows are compounds tested on Trypanosoma cruzi (assay: Increase in alanine metabolite excretion in cell free medium of Trypanosoma cruzi Y relative to control). Settings: not given.
Format: functional, organism-based
Method in brief: (§1)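 Parasites treated with compound for 2 days. 5 mL of culture centrifuged at 1500g, 10 min, 4 °C. Parasite-free supernatant stored at −20 °C, then analysed by 1H NMR. Metabolite signals confirmed by spiking and by a 4 µg/mL standard in phosphate buffer pH 7.4. Increase expressed as % relative to untreated cells.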

| SMILES | Activity |
| --- | --- |
| Clc1ccc(CN2CCN(Cc3ccc(Cl)c(Cl)c3)C2c2ccco2)cc1Cl | 30% |
| Oc1cccc(C2N(Cc3ccc(Cl)cc3)CCN2Cc2ccc(Cl)cc2)c1 | 40% |

These compounds were tested on Trypanosoma cruzi (assay: Increase in glycine metabolite excretion in cell free medium of Trypanosoma cruzi Y relative to control). Settings: not given.
Format: functional, organism-based
Method in brief: as §1

| SMILES | Activity |
| --- | --- |
| Clc1ccc(CN2CCN(Cc3ccc(Cl)c(Cl)c3)C2c2ccco2)cc1Cl | 15% |
| Oc1cccc(C2N(Cc3ccc(Cl)cc3)CCN2Cc2ccc(Cl)cc2)c1 | 60% |

The compounds below were run on Trypanosoma cruzi (assay: Growth inhibition of Trypanosoma cruzi epimastigotes Tulahuen 2 at 25 uM). Settings: not given.
Format: functional
Method in brief: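 Epimastigotes in BHI-Tryptose + 5% FBS at 28 °C, inoculated at 1×10^6 cells/mL from 10-day stationary culture. Drug tested at 25 μM from DMSO stock (final DMSO ≤0.4%; 0.4% DMSO control). Inhibition % = {1 − [(Ap − A0p)/(Ac − A0c)]}×100 using A600 at day 0 and day 5. Means of three experiments.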

| SMILES | Activity |
| --- | --- |
| Oc1ccccc1CNCCNCc1ccccc1O | inactive |

Same assay, conditions: read-out: GI

| SMILES | inhibition of growth at 25 µM |
| --- | --- |
| Clc1ccc(CN2CCN(Cc3ccc(Cl)c(Cl)c3)C2c2ccc(Cl)c(Cl)c2)cc1Cl | 30% |
| Cc1ccc(CN2CCN(Cc3ccc(C)cc3)C2c2cccc(Cl)c2)cc1 | 99% |
| COc1ccc(CN2CCN(Cc3ccc(OC)cc3)C2C)cc1 | 40% |
| Clc1cccc(CN2CCN(Cc3cccc(Cl)c3)C2)c1 | 100% |
| COc1ccc(CN2CCN(Cc3ccc(OC)cc3)C2c2ccccc2Cl)cc1 | 49% |
| Clc1ccc(CN2CCN(Cc3ccc(Cl)cc3)C2c2ccccc2Cl)cc1 | 100% |
| Clc1ccc(CN2CCN(Cc3ccc(Cl)cc3)C2c2ccc(Cl)c(Cl)c2)cc1 | 92% |
| Cc1ccc(N2CCN(Cc3ccccc3)C2)cc1 | 44.2% |
| Clc1ccc(CN2CCN(Cc3ccc(Cl)c(Cl)c3)C2c2ccccc2)cc1Cl | 100% |
| c1ccc(CN2CCN(Cc3ccccc3)C2c2ccccc2)cc1 | 63% |
| Clc1ccc(N2CCN(CN3CCN(c4ccc(Cl)cc4)C3)C2)cc1 | 0% |
| Clc1ccc(CN2CCN(Cc3ccc(Cl)cc3)C2c2cccc(Cl)c2)cc1 | 100% |
| Oc1ccccc1C1N(Cc2ccc(Cl)cc2)CCN1Cc1ccc(Cl)cc1 | 86.8% |
| Clc1ccc(CN2CCN(Cc3ccc(Cl)cc3)C2/C=C/c2ccccc2)cc1 | 100% |
| COc1ccc(CN2CCN(Cc3ccc(OC)cc3)C2c2ccccc2)cc1 | 75.3% |
| Clc1ccc(CN2CCN(Cc3ccc(Cl)c(Cl)c3)C2c2ccco2)cc1Cl | 93.9% |
| CC1N(c2ccccc2)CCN1c1ccccc1 | 12.4% |
| Oc1ccccc1CN1CCN(Cc2ccccc2O)C1c1ccccc1 | 4.8% |
| Clc1ccc(C2N(Cc3ccccc3)CCN2Cc2ccccc2)cc1 | 60% |
| Clc1cccc(CN2CCN(Cc3cccc(Cl)c3)C2c2ccccc2)c1 | 100% |
| c1ccc(C2N(c3ccccc3)CCN2c2ccccc2)cc1 | 39.6% |
| Cc1ccc(N2CCN(CN3CCN(c4ccc(C)cc4)C3)C2)cc1 | 0% |
| COc1ccc(CN2CCN(Cc3ccc(OC)cc3)C2c2ccc([N+](=O)[O-])cc2)cc1 | 83% |
| CC1CS(=O)(=O)CCN1/N=C/c1ccc([N+](=O)[O-])o1 (stereo unspecified) [NIFURTIMOX] | 100% |
| Clc1ccc(CN2CCN(Cc3ccc(Cl)cc3)C2c2ccco2)cc1 | 89.4% |
| c1ccc(CN2CCN(c3ccccc3)C2)cc1 | 17.2% |
| COc1ccc(C2N(Cc3ccc(Cl)cc3)CCN2Cc2ccc(Cl)cc2)cc1 | 100% |

| SMILES | inhibition of growth at 25 µM |
| --- | --- |
| O=[N+]([O-])c1ccc(C2N(Cc3ccc(Cl)cc3)CCN2Cc2ccc(Cl)cc2)cc1 | 100% |
| Clc1ccc(CN2CCN(Cc3ccc(Cl)cc3)C2c2ccc(Cl)cc2)cc1 | 100% |
| COc1ccc(CN2CCN(Cc3ccc(OC)cc3)C2c2cccc(Cl)c2)cc1 | 95% |
| Brc1cccc(N2CCN(CN3CCN(c4cccc(Br)c4)C3)C2)c1 | 10.8% |
| Brc1ccc(N2CCN(CN3CCN(c4ccc(Br)cc4)C3)C2)cc1 | 0% |
| CN1CCN(c2ccccc2)C1c1ccccc1 (stereo unspecified) | 0% |
| Cc1ccc(CN2CCN(Cc3ccc(C)cc3)C2c2ccc(Cl)cc2)cc1 | 100% |
| O=[N+]([O-])c1ccc(N2CCN(CN3CCN(c4ccc([N+](=O)[O-])cc4)C3)C2)cc1 | 0% |
| Oc1cccc(C2N(Cc3ccc(Cl)cc3)CCN2Cc2ccc(Cl)cc2)c1 | 97.4% |
| COc1ccc(CN2CCN(Cc3ccc(OC)cc3)C2c2ccc(Cl)cc2)cc1 | 100% |
| c1ccc(N2CCN(c3ccccc3)C2)cc1 | 12.3% |
| COc1ccc(CN2CCN(Cc3ccc(OC)cc3)C2c2ccc(Cl)c(Cl)c2)cc1 | 91% |
| Cc1ccc(N2CCN(C)C2c2ccccc2)cc1 (stereo unspecified) | 8.9% |
| Clc1ccc(N2CCN(Cc3ccccc3)C2)cc1 | 64.7% |
| Clc1ccc(N2CCN(Cc3ccccc3)C2c2ccccc2)cc1 (stereo unspecified) | 70.4% |
| Clc1cccc(N2CCN(CN3CCN(c4cccc(Cl)c4)C3)C2)c1 | 8% |
| Cc1ccc(CN2CCN(Cc3ccc(C)cc3)C2c2ccccc2)cc1 | 100% |
| Clc1ccc(CN2CCN(Cc3ccc(Cl)c(Cl)c3)C2)cc1Cl | 100% |
| Clc1ccc(CN2CCN(Cc3ccc(Cl)cc3)C2)cc1 | 100% |
| COc1ccc(CN2CCN(Cc3ccc(OC)cc3)C2/C=C/c2ccccc2)cc1 | 98.6% |
| Clc1ccc(C2N(Cc3ccc(Cl)c(Cl)c3)CCN2Cc2ccc(Cl)c(Cl)c2)cc1 | 50% |
| Cc1ccc(N2CCN(Cc3ccccc3)C2c2ccccc2)cc1 (stereo unspecified) | 46% |
| c1ccc(CN2CCN(c3ccccc3)C2c2ccccc2)cc1 (stereo unspecified) | 45.1% |
| COc1ccc(N2CCN(CN3CCN(c4ccc(OC)cc4)C3)C2)cc1 | 0% |
| Clc1ccc(CN2CCN(Cc3ccc(Cl)cc3)C2c2ccccc2)cc1 | 94.5% |
| c1ccc(N2CCN(CN3CCN(c4ccccc4)C3)C2)cc1 | 0% |
| COc1ccc(CN2CCN(Cc3ccc(OC)cc3)C2c2cccc([N+](=O)[O-])c2)cc1 | 93% |

These compounds were tested on Trypanosoma cruzi (assay: Increase in acetate metabolite excretion in cell free medium of Trypanosoma cruzi Y relative to control). Settings: not given.
Format: functional, organism-based
Method in brief: as §1

| SMILES | Activity |
| --- | --- |
| Clc1ccc(CN2CCN(Cc3ccc(Cl)c(Cl)c3)C2c2ccco2)cc1Cl | 10% |
| Oc1cccc(C2N(Cc3ccc(Cl)cc3)CCN2Cc2ccc(Cl)cc2)c1 | 60% |

These compounds were tested on Trypanosoma cruzi (assay: Increase in lactose metabolite excretion in cell free medium of Trypanosoma cruzi Y relative to control). Settings: in the assay text read “lactate” for “lactose”.
Format: functional, organism-based
Method in brief: as §1

| SMILES | Activity |
| --- | --- |
| Clc1ccc(CN2CCN(Cc3ccc(Cl)c(Cl)c3)C2c2ccco2)cc1Cl | 10% |
| Oc1cccc(C2N(Cc3ccc(Cl)cc3)CCN2Cc2ccc(Cl)cc2)c1 | 30% |

The compounds below were run on Trypanosoma cruzi (assay: Growth inhibition of Trypanosoma cruzi epimastigotes Tulahuen 2). Settings: not given.
Format: functional, organism-based
Method in brief: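 Epimastigotes grown axenically at 28 °C in BHI-Tryptose with 5% FBS. Stationary-phase (10-day) cells inoculated at 1×10^6 cells/mL into medium with drug (DMSO stock, final DMSO ≤0.4%; 0.4% DMSO control). Growth followed by A600 daily. IC50 = concentration reducing the day-5 absorbance ratio vs control to 50%, over increasing concentrations. Means of three experiments.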

| IC50 | SMILES |
| --- | --- |
| 13.4 µM | Cc1ccc(CN2CCN(Cc3ccc(C)cc3)C2c2cccc(Cl)c2)cc1 |
| 37 µM | COc1ccc(CN2CCN(Cc3ccc(OC)cc3)C2C)cc1 |
| 9.7 µM | Clc1cccc(CN2CCN(Cc3cccc(Cl)c3)C2)c1 |
| 25.3 µM | COc1ccc(CN2CCN(Cc3ccc(OC)cc3)C2c2ccccc2Cl)cc1 |
| 11 µM | Clc1ccc(CN2CCN(Cc3ccc(Cl)cc3)C2c2ccccc2Cl)cc1 |
| 9 µM | Clc1ccc(CN2CCN(Cc3ccc(Cl)cc3)C2c2ccc(Cl)c(Cl)c2)cc1 |
| 6.4 µM | Clc1ccc(CN2CCN(Cc3ccc(Cl)c(Cl)c3)C2c2ccccc2)cc1Cl |
| 4.7 µM | Clc1ccc(CN2CCN(Cc3ccc(Cl)cc3)C2c2cccc(Cl)c2)cc1 |
| 4.3 µM | Oc1ccccc1C1N(Cc2ccc(Cl)cc2)CCN1Cc1ccc(Cl)cc1 |
| 10.2 µM | Clc1ccc(CN2CCN(Cc3ccc(Cl)cc3)C2/C=C/c2ccccc2)cc1 |
| 1.1 µM | COc1ccc(CN2CCN(Cc3ccc(OC)cc3)C2c2ccccc2)cc1 |
| 4.1 µM | Clc1ccc(CN2CCN(Cc3ccc(Cl)c(Cl)c3)C2c2ccco2)cc1Cl |
| 2 µM | Clc1ccc(CNCCNCc2ccc(Cl)cc2)cc1 |
| 23.5 µM | Clc1ccc(C2N(Cc3ccccc3)CCN2Cc2ccccc2)cc1 |
| 14.7 µM | Clc1cccc(CN2CCN(Cc3cccc(Cl)c3)C2c2ccccc2)c1 |
| 16.5 µM | COc1ccc(CN2CCN(Cc3ccc(OC)cc3)C2c2ccc([N+](=O)[O-])cc2)cc1 |
| 4.3 µM | Clc1ccc(CN2CCN(Cc3ccc(Cl)cc3)C2c2ccco2)cc1 |

| IC50 | SMILES |
| --- | --- |
| 5 µM | COc1ccc(C2N(Cc3ccc(Cl)cc3)CCN2Cc2ccc(Cl)cc2)cc1 |
| 14.5 µM | O=[N+]([O-])c1ccc(C2N(Cc3ccc(Cl)cc3)CCN2Cc2ccc(Cl)cc2)cc1 |
| 8.9 µM | Clc1ccc(CN2CCN(Cc3ccc(Cl)cc3)C2c2ccc(Cl)cc2)cc1 |
| 14 µM | COc1ccc(CN2CCN(Cc3ccc(OC)cc3)C2c2cccc(Cl)c2)cc1 |
| 9 µM | Cc1ccc(CN2CCN(Cc3ccc(C)cc3)C2c2ccc(Cl)cc2)cc1 |
| 4.6 µM | Oc1cccc(C2N(Cc3ccc(Cl)cc3)CCN2Cc2ccc(Cl)cc2)c1 |
| 14.9 µM | COc1ccc(CN2CCN(Cc3ccc(OC)cc3)C2c2ccc(Cl)cc2)cc1 |
| 16 µM | COc1ccc(CN2CCN(Cc3ccc(OC)cc3)C2c2ccc(Cl)c(Cl)c2)cc1 |
| 12.5 µM | Cc1ccc(CN2CCN(Cc3ccc(C)cc3)C2c2ccccc2)cc1 |
| 15.1 µM | Clc1ccc(CN2CCN(Cc3ccc(Cl)c(Cl)c3)C2)cc1Cl |
| 10.3 µM | Clc1ccc(CN2CCN(Cc3ccc(Cl)cc3)C2)cc1 |
| 10 µM | COc1ccc(CN2CCN(Cc3ccc(OC)cc3)C2/C=C/c2ccccc2)cc1 |
| 25 µM | Clc1ccc(C2N(Cc3ccc(Cl)c(Cl)c3)CCN2Cc2ccc(Cl)c(Cl)c2)cc1 |
| 16.2 µM | COc1ccc(CNCCNCc2ccc(OC)cc2)cc1 |
| 5 µM | Clc1ccc(CN2CCN(Cc3ccc(Cl)cc3)C2c2ccccc2)cc1 |
| 23 µM | COc1ccc(CN2CCN(Cc3ccc(OC)cc3)C2c2cccc([N+](=O)[O-])c2)cc1 |
